Key:
[1] = target: T1, Serine/threonine-protein kinase Nek1 (Homo sapiens) (UniProt Q96PY6); experiment: Inhibition of recombinant human N-terminal GST-tagged full length NEK1 expressed in baculovirus infected Sf9 insect cells assessed as enzyme activity incubated for 15 mins by [gamma-33]ATP based scintillation counting method relative to control; set-up: scale not given: the % may be the effect or the level left
T1 sequence (whole entry): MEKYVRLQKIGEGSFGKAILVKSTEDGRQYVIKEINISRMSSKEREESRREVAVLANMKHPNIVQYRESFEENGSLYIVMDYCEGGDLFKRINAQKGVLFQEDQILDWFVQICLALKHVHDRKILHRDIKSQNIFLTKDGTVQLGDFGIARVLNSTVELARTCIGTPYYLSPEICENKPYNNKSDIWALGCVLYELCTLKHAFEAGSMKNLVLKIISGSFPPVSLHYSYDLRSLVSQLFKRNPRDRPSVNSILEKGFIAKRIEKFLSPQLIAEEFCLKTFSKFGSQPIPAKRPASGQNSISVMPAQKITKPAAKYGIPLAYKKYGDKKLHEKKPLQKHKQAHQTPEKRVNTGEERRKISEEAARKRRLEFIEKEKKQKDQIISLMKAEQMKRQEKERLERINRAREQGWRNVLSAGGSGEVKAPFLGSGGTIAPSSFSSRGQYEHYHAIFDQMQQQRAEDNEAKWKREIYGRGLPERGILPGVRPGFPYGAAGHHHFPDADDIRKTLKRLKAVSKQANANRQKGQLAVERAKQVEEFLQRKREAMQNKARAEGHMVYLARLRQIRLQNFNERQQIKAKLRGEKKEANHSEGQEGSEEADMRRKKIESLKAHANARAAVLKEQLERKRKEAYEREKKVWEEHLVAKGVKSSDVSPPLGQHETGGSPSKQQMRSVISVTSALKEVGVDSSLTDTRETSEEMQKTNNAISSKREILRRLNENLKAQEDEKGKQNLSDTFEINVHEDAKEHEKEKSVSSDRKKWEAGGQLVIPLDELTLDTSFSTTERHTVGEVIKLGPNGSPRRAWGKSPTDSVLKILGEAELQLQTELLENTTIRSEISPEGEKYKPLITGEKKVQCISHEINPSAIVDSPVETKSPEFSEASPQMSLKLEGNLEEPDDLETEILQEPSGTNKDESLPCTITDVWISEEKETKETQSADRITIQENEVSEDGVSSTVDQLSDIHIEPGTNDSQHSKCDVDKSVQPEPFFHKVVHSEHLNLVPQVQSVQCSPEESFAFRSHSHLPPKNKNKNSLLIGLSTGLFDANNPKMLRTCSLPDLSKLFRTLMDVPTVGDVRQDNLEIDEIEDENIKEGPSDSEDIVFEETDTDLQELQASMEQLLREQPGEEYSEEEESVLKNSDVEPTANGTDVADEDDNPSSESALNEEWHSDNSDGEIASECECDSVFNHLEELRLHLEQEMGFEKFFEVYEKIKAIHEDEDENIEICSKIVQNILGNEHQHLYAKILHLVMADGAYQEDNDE

[2] = system: MRC5; experiment: Cytotoxicity against human MRC5 cells assessed as reduction in cell growth incubated for 72 hrs by MTT assay; type: cell-based; conditions: MRC5, 72 h
Summary of the method: (§1)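 MTT assay on MCF-7, A2780, HT29 and normal MRC5 fibroblast lines (ATCC) grown in DMEM with 10% FBS. Cells exposed to compounds for 72 h, then reduced MTT read at 570 nm.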

[3] = target: Tyrosine-protein kinase Blk (Homo sapiens) (UniProt P51451); experiment: Inhibition of recombinant human N-terminal GST-tagged full length BLK expressed in baculovirus infected Sf9 insect cells assessed as enzyme activity incubated for 15 mins by [gamma-33]ATP based scintillation counting method relative to control; set-up: scale not given: the % may be the effect or the level left
Sequence of Tyrosine-protein kinase Blk (Homo sapiens) (P51451 2-505 limits assumed): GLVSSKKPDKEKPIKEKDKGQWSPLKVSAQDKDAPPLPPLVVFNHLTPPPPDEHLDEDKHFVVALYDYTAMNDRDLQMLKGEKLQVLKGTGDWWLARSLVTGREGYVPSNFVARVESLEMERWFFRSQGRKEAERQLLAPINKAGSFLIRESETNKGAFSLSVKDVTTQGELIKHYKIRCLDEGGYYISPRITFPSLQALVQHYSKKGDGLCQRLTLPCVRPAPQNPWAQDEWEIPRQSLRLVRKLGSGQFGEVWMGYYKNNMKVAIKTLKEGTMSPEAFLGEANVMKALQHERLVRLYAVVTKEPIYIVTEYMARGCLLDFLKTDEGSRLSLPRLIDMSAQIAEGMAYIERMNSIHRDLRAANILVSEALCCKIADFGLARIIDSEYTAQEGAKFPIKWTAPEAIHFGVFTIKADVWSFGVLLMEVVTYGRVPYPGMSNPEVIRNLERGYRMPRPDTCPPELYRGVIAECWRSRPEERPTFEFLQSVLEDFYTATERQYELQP

[4] = target: T2, Dual specificity tyrosine-phosphorylation-regulated kinase 3 (Homo sapiens) (UniProt O43781); experiment: Inhibition of DYRK3 (unknown origin) assessed as enzyme activity incubated for 15 mins by [gamma-33]ATP based scintillation counting method relative to control; set-up: scale not given: the % may be the effect or the level left
T2 sequence (whole entry): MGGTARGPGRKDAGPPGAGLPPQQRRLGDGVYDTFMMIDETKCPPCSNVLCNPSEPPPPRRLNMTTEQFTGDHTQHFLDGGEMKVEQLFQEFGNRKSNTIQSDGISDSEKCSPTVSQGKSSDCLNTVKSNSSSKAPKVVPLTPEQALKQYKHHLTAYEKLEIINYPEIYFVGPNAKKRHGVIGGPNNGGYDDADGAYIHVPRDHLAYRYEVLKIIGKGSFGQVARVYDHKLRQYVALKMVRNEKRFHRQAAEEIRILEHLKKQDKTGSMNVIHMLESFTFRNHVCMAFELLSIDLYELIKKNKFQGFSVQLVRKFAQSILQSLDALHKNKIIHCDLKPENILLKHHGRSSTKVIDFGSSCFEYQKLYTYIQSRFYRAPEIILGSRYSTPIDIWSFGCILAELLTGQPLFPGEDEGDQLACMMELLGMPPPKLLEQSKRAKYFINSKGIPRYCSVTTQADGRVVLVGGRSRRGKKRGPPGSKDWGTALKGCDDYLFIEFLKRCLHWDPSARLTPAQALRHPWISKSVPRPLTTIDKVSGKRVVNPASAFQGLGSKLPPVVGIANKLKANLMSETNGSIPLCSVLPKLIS

[5] = target: Vascular endothelial growth factor receptor 1 (Homo sapiens) (UniProt P17948); experiment: Inhibition of recombinant human N-terminal GST-tagged FLT1 (784 to end residues) expressed in baculovirus infected Sf9 insect cells assessed as enzyme activity incubated for 15 mins by [gamma-33]ATP based scintillation counting method relative to control; set-up: scale not given: the % may be the effect or the level left
Sequence of Vascular endothelial growth factor receptor 1 (Homo sapiens) (P17948 whole entry): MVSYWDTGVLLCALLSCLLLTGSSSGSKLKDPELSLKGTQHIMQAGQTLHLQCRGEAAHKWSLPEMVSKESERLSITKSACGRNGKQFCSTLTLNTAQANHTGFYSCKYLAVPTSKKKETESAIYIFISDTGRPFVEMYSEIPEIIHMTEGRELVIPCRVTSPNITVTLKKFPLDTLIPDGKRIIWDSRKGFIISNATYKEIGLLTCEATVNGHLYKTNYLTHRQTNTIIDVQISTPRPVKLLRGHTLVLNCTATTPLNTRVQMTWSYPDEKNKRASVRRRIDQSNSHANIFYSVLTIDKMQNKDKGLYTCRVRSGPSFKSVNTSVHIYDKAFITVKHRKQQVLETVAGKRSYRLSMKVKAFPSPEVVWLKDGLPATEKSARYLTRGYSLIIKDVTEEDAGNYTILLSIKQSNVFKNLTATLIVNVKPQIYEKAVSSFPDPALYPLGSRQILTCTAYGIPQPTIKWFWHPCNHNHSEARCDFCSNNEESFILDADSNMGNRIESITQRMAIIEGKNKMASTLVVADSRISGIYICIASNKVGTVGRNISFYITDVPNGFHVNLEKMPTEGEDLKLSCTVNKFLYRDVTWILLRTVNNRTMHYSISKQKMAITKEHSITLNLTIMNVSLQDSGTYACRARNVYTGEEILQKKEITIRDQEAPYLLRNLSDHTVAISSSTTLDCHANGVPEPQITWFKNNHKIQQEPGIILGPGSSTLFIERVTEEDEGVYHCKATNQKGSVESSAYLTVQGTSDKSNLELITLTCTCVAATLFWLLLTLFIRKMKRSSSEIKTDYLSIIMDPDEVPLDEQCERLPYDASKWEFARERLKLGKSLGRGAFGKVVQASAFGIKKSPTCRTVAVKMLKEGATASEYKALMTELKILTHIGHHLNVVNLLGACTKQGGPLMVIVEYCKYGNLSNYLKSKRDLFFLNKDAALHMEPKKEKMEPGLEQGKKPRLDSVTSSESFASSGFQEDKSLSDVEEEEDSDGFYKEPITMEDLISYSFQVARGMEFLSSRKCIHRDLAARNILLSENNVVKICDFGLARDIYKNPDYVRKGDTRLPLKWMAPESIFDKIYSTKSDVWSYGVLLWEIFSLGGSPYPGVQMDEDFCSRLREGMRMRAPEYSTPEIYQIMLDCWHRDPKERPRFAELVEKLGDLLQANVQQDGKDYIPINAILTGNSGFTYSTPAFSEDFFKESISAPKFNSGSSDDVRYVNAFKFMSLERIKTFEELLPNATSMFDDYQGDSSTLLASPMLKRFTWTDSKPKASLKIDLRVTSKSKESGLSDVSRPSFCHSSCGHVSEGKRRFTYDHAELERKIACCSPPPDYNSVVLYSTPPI

[6] = target: Cyclin-dependent kinase 2 (Homo sapiens, UniProt P24941); experiment: Inhibition of CDK2 (unknown origin) incubated for 40 mins by ADP-glo assay
[7] = system: MCF7; experiment: Antiproliferative activity against human MCF7 cells assessed as reduction in cell growth incubated for 72 hrs by MTT assay; type: functional, cell-based; conditions: MCF7, 72 h; summary of the method: as §1
[8] = target: T3, Serine/threonine-protein kinase Sgk1 (Homo sapiens) (UniProt O00141); experiment: Inhibition of recombinant human N-terminal GST-tagged SGK1 (60 to end residues) expressed in baculovirus infected Sf9 insect cells assessed as enzyme activity incubated for 15 mins by [gamma-33]ATP based scintillation counting method relative to control; set-up: scale not given: the % may be the effect or the level left
T3 sequence (whole entry): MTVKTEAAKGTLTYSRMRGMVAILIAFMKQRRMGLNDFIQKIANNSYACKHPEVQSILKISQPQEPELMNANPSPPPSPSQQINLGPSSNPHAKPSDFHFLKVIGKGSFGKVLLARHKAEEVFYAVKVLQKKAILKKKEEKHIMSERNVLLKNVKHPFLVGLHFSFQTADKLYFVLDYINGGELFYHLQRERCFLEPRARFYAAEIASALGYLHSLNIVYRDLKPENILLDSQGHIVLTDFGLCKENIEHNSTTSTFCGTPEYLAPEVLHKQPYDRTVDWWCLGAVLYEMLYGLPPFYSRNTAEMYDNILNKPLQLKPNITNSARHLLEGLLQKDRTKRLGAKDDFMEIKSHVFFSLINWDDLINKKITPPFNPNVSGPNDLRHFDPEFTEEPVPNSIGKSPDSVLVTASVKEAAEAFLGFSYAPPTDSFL

| SMILES | Activity [1] [%] | IC50 [2] [nM] | Activity [3] [%] | Activity [4] [%] | Activity [5] [%] | IC50 [6] [nM] | IC50 [7] [nM] | Activity [8] [%] |
| --- | --- | --- | --- | --- | --- | --- | --- | --- |
| CCC1SCC(=O)N1c1c(C#N)c2n(c1C(=O)Nc1ccccc1)CCC2 (stereo not drawn) | 10 | 630 | 26 | 38 | 32 | 630 | 160 | 8 |
| CC/C=N/c1c(C#N)c2n(c1C(=O)Nc1ccccc1)CCC2 | -1 | 3170 | -32 | 33 | 18 | 580 | 570 | -14 |
| Cc1ccc(NC(=O)c2ccc(CN3CCN(C)CC3)cc2)cc1Nc1nccc(-c2cccnc2)n1 | – | – | -3 | -10 | -10 | – | – | 3 |
| CC(C)C/C=N/c1c(C#N)c2n(c1C(=O)Nc1ccc(Br)cc1)CCC2 | -14 | 25800 | 7 | -25 | 1 | 1270 | 100 | 7 |

— ChEMBL document CHEMBL4312005, “Optimization of pyrrolizine-based Schiff bases with 4-thiazolidinone motif: Design, synthesis and investigation of cytotoxicity and anti-inflammatory potency” (Eur J Med Chem, 2020)
